Values joined by “and” are separate entries in the source; they are usually repeats but may differ in a detail not shown here. Equal values may be shown once.
Experiments:
MDA-MB-435 [1] = experiment: Inhibition of LCC6-MDR human breast carcinoma cell line growth was determined at 5 uM; No growth inhibition; type: functional, cell-based
MDA-MB-435 [2] = experiment: Inhibition of LCC6-MDR human breast carcinoma cell line growth was determined at 1 uM; No growth inhibition; type: functional, cell-based
MDA-MB-435 [3] = experiment: Percent reduction of inhibitory concentration against LCC6-MDR human breast cancer cell line at 5 uM concentration; type: functional; conditions: for Reduction: in the assay text read “at 1 uM concentration” for “at 5 uM concentration”
Procedure, shortened: (§1)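 Paclitaxel was tested against MDR1-transfected LCC6-MDR cells while co-administered with each reversal agent at fixed concentrations (four levels overall). Paclitaxel IC50 was determined under each condition. Percent IC50 reduction, taken as reversal activity, was calculated relative to paclitaxel alone.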

MDA-MB-435 [4] = experiment: Cytotoxicity against paclitaxel resistant LCC6-MDR-MDR1 transfected cell line; type: functional, cell-based; conditions: Homo sapiens
MDA-MB-435 [5] = experiment: Inhibition of LCC6-MDR-MDR1 transfected cell line growth was determined at 10 uM; type: functional; conditions: Homo sapiens
MDA-MB-435 [6] = experiment: Cytotoxicity against paclitaxel sensitive LCC6-WT-human breast carcinoma cell line; type: functional, cell-based
MDA-MB-435 [7] = experiment: Inhibition of LCC6-WT-human breast carcinoma cell line growth was determined at 10 uM; type: functional
MDA-MB-435 [8] = experiment: Reversal activity against LCC6-MDR human breast carcinoma cell line; type: functional; procedure, shortened: as §1
MDA-MB-435 [9] = experiment: Percent reduction of inhibitory concentration against LCC6-MDR human breast cancer cell line at 1 uM concentration
MDA-MB-435 [10] = experiment: Inhibitory concentration against LCC6-MDR human breast cancer cell line; type: functional, cell-based; procedure, shortened: as §1

Row | SMILES | inhibition (MDA-MB-435 [1]) | inhibition (MDA-MB-435 [2]) | IC50 reduction (MDA-MB-435 [3]) | IC50 (MDA-MB-435 [4]) [nM] | IC50 (MDA-MB-435 [6]) [nM] | other results
1 | CC(=O)O[C@H]1C(=O)[C@@]2(C)C([C@H](OC(=O)c3ccccc3)[C@]3(O)C[C@H](OC(=O)[C@H](O)[C@@H](NC(=O)c4ccccc4)c4ccccc4)C(C)=C1C3(C)C)[C@]1(OC(C)=O)CO[C@@H]1C[C@@H]2O.COc1cc(NC(C)CCCNS(=O)(=O)c2ccc3ccccc3c2)c2ncccc2c1 (some centres undefined) [listing 1 of 2 here] | No inhibition | No inhibition | – | – | – | –
2 | CC(=O)O[C@H]1C(=O)[C@@]2(C)C([C@H](OC(=O)c3ccccc3)[C@]3(O)C[C@H](OC(=O)[C@H](O)[C@@H](NC(=O)c4ccccc4)c4ccccc4)C(C)=C1C3(C)C)[C@]1(OC(C)=O)CO[C@@H]1C[C@@H]2O.COc1cc(NC(C)CCCN(Cc2ccccc2)S(=O)(=O)c2ccc3ccccc3c2)c2ncccc2c1 (some centres undefined) [listing 1 of 2 here] | No inhibition | No inhibition | – | – | – | –
3 | CC(=O)O[C@H]1C(=O)[C@@]2(C)C([C@H](OC(=O)c3ccccc3)[C@]3(O)C[C@H](OC(=O)[C@H](O)[C@@H](NC(=O)c4ccccc4)c4ccccc4)C(C)=C1C3(C)C)[C@]1(OC(C)=O)CO[C@@H]1C[C@@H]2O.COc1cc(NC(C)CCCNS(=O)(=O)c2ccc3ccccc3c2)c2ncccc2c1 (some centres undefined) [listing 2 of 2 here] | – | – | 97% | – | – | Reduction (MDA-MB-435 [3]): 36%
4 | COc1cc(NC(C)CCCNS(=O)(=O)c2ccc3ccccc3c2)c2ncccc2c1 (centres undefined) | – | – | – | > 10000 | > 10000 | inhibition at 10 µM (MDA-MB-435 [5]): 8%; inhibition at 10 µM (MDA-MB-435 [7]): 16%
5 | CC(=O)O[C@H]1C(=O)[C@@]2(C)C([C@H](OC(=O)c3ccccc3)[C@]3(O)C[C@H](OC(=O)[C@H](O)[C@@H](NC(=O)c4ccccc4)c4ccccc4)C(C)=C1C3(C)C)[C@]1(OC(C)=O)CO[C@@H]1C[C@@H]2O.O=S(=O)(c1ccc2ccccc2c1)N(CCCCCCNc1ccnc2cc(Cl)ccc12)Cc1ccccc1 (some centres undefined) [listing 1 of 2 here] | – | – | 99% and 54% and 39% | – | – | Reversal activity (MDA-MB-435 [8]): 99%
6 | O=S(=O)(c1ccc2ccccc2c1)N(CCCCNc1ccnc2cc(Cl)ccc12)Cc1ccccc1 | – | – | – | > 10000 | > 10000 | inhibition at 10 µM (MDA-MB-435 [5]): 3%; inhibition at 10 µM (MDA-MB-435 [7]): 6%
7 | CC(=O)O[C@H]1C(=O)[C@@]2(C)C([C@H](OC(=O)c3ccccc3)[C@]3(O)C[C@H](OC(=O)[C@H](O)[C@@H](NC(=O)c4ccccc4)c4ccccc4)C(C)=C1C3(C)C)[C@]1(OC(C)=O)CO[C@@H]1C[C@@H]2O.O=S(=O)(c1ccc2ccccc2c1)N(CCCCNc1ccnc2cc(Cl)ccc12)Cc1ccccc1 (some centres undefined) [listing 1 of 2 here] | No inhibition | No inhibition | – | – | – | –
8 | COc1cc(NC(C)CCCN(Cc2ccccc2)S(=O)(=O)c2ccc3ccccc3c2)c2ncccc2c1 (centres undefined) | – | – | – | > 10000 | > 10000 | inhibition at 10 µM (MDA-MB-435 [5]): 8%; inhibition at 10 µM (MDA-MB-435 [7]): 0%
9 | CC(=O)O[C@H]1C(=O)[C@@]2(C)C([C@H](OC(=O)c3ccccc3)[C@]3(O)C[C@H](OC(=O)[C@H](O)[C@@H](NC(=O)c4ccccc4)c4ccccc4)C(C)=C1C3(C)C)[C@]1(OC(C)=O)CO[C@@H]1C[C@@H]2O.O=S(=O)(c1ccc2ccccc2c1)N(CCCCCCNc1ccnc2cc(Cl)ccc12)Cc1ccccc1 (some centres undefined) [listing 2 of 2 here] | No inhibition | No inhibition | – | – | – | –
10 | CC(=O)O[C@H]1C(=O)[C@@]2(C)C([C@H](OC(=O)c3ccccc3)[C@]3(O)C[C@H](OC(=O)[C@H](O)[C@@H](NC(=O)c4ccccc4)c4ccccc4)C(C)=C1C3(C)C)[C@]1(OC(C)=O)CO[C@@H]1C[C@@H]2O.O=S(=O)(c1ccc2ccccc2c1)N(CCCCNc1ccnc2cc(Cl)ccc12)Cc1ccccc1 (some centres undefined) [listing 2 of 2 here] | – | – | 99% | – | – | Reduction (MDA-MB-435 [3]): 70%
11 | CC(=O)O[C@H]1C(=O)[C@@]2(C)C([C@H](OC(=O)c3ccccc3)[C@]3(O)C[C@H](OC(=O)[C@H](O)[C@@H](NC(=O)c4ccccc4)c4ccccc4)C(C)=C1C3(C)C)[C@]1(OC(C)=O)CO[C@@H]1C[C@@H]2O.COc1cc(NC(C)CCCN(Cc2ccccc2)S(=O)(=O)c2ccc3ccccc3c2)c2ncccc2c1 (some centres undefined) [listing 2 of 2 here] | – | – | 96% | – | – | Reduction (MDA-MB-435 [9]): 55%
12 | O=S(=O)(c1ccc2ccccc2c1)N(CCCCCCNc1ccnc2cc(Cl)ccc12)Cc1ccccc1 | – | – | – | 2000 | 1700 | –
13 | CC(=O)O[C@H]1C(=O)[C@@]2(C)[C@H]([C@H](OC(=O)c3ccccc3)[C@]3(O)C[C@H](OC(=O)[C@H](O)[C@@H](NC(=O)c4ccccc4)c4ccccc4)C(C)=C1C3(C)C)[C@]1(OC(C)=O)CO[C@@H]1C[C@@H]2O [PACLITAXEL] | – | – | 0% | 612 | 8 | IC50 (MDA-MB-435 [10]): 490 nM

From ChEMBL document CHEMBL1133953, “Modulation of human mammary cell sensitivity to paclitaxel by new quinoline sulfonamides” (Bioorg Med Chem Lett, 2001)
